Arbovirus anti = antivirals against arbovirus infection, primary screen, cell-based, full library, 10K replicate subset; arbovirus infection cell-based antiviral screen; inhibition, % at 10 µM; 0.37% of 200,000 active; in the data active = inhibition above about 30%
L major viab = Leishmania major promastigote growth inhibition, primary screen; Leishmania major promastigotes, resazurin fluorescence viability; inhibition, % at 10 µM; 9% of 200,000 active;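 note: promastigotes grown with compound for 44 hours at 28 °C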
CHOP inhibitor = inhibitors of CHOP promoter induction, primary screen, cell-based, unfolded protein response, luciferase reporter. CHO-K1 CHOP-promoter luciferase, tunicamycin-induced, 15-18 h. 3.8% of 220,000 active. AID 2732, 2010. inhibition, % at 10 µM;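 active = compounds that reduced the stress-induced luciferase reporter signal by more than about 70% of percent inhibition, limit read from the data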;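 note: 0% = tunicamycin plus vehicle and 100% = wells without tunicamycin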
Wee1 stabilizer = Wee1 degradation inhibitors, primary screen, cell-based, HeLa, Wee1K328M-luciferase, luminescence; Wee1-like protein kinase (Homo sapiens), P30291; HeLa Luc-Wee1K328M stability; 100% = proteasome inhibitor MG132 effect; reporter increase, % at 5 µM; 1.2% of 220,000 active; AID 1321, 2008;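 active = activation above the mean of all tested compounds plus 3 SD, set per screening run, cut at about 8.8% in these data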;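 note: cells exposed to compound for 20 h before luminescence read; 0% = DMSO alone and 100% = MG132 at 30 µM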
Rad51 HR inh = human RAD51 strand exchange inhibitors, primary screen, biochemical, fluorescence | DNA repair protein RAD51 homolog 1 (Homo sapiens), Q06609 | hRad51 DNA strand exchange, fluorescence dequenching | inhibition, % at 10 µM | 0.085% of 200,000 active | AID 1385, 2008;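 active = inhibition above 40% at the single screening dose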;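 note: 0% = DMSO control wells and 100% = blanks with heterologous ssDNA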
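Test system: preformed human Rad51 ssDNA filaments. Compound dosing: single dose, 10 µM final compound. Incubation: filaments 15 min 37 °C, then compound 30 min. Technique: FRET fluorescence dequenching, excitation 485 nm, emission 520 nm. Read-out basis: percent inhibition from fluorescence, normalised to plate control and blank means. Benchmarks: plate controls and plate blanks.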
PKD1 kinase inh = inhibitors of human PKD1 kinase, biochemical, fluorescence polarization; AID 797, 2007; inhibition, % (concentration not given with the values); PKD1 kinase fluorescence polarization assay; 0.056% of 200,000 active
Target sequence (Q15139 whole entry, looked up): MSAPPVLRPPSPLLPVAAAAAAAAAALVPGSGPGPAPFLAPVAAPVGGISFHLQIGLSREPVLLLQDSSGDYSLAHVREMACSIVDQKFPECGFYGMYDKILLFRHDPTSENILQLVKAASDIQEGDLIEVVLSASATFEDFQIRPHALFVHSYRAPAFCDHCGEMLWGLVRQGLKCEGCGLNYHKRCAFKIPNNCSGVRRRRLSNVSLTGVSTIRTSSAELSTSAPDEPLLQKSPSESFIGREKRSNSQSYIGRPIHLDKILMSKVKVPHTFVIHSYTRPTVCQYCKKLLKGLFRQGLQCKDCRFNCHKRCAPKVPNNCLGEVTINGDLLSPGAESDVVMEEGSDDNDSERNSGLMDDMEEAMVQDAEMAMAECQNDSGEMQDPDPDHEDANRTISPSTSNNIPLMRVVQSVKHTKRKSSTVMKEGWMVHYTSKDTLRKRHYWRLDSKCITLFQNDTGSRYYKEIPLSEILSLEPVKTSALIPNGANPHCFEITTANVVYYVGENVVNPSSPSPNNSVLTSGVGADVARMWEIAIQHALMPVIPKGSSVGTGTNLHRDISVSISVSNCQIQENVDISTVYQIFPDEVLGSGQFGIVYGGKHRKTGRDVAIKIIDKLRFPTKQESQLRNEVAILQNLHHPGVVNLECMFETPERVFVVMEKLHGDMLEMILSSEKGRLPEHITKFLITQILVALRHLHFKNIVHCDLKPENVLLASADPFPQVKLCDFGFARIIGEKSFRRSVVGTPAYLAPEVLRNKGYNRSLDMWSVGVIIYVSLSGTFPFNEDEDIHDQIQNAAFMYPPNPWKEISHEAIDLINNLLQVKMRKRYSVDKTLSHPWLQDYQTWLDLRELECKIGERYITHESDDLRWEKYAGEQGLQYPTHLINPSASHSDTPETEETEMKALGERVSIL
CHOP confirm = retest of CHOP induction inhibitors, confirmation, cell-based; 45% of 2,100 active; inhibition, % at 10 µM; shares compounds with CHOP inhibitor; AID 504437, 2011; CHO-CHOP promoter luciferase reporter, tunicamycin-induced, luminescence;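 active = mean of three repeat readings of reporter signal inhibition above a set limit, cut at about 70% in these data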;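 note: 0% = tunicamycin plus vehicle and 100% = wells lacking tunicamycin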
* = called active by the depositor; x = no result given. Most compounds without a hit are left out; they make up all but 12% or so of the library. Cut-off read from the data, not from the text of the source, unless noted: active = inhibition above about 50%; inactive = the rest.

SMILES	Arbovirus anti	L major viab	CHOP inhibitor	Wee1 stabilizer	Rad51 HR inh	PKD1 kinase inh	CHOP confirm
Cc1ccc2nc(-c3cc(-c4ccccc4)no3)cn2c1	x	x	105*	1	-8	x	74*
Nc1c(C(=O)c2ccccc2O)cnn1-c1ccc(S(=O)(=O)N2CCOCC2)cc1[N+](=O)[O-]	2	-4	-5	1	-5	-4	x
CCC(=O)N1CCN(c2ccccc2NC(=O)COc2cccc(C)c2)CC1	16	5	20	7	2	2	x
O=C(CSc1nc(-c2ccccc2)c(-c2ccccc2)[nH]1)Nc1ccc2c(c1)OCO2	-12	11	102*	2	x	-4	19
C=C(C)[C@@H]1CC[C@]2(C(=O)O)CC[C@]3(C)[C@H](CC[C@@H]4[C@@]5(C)CC[C@H](O)C(C)(C)[C@@H]5CC[C@]43C)[C@@H]12	x	x	103*	x	-1	x	66
N#CC1=C(N)N2C(=C(C#N)C1c1cccc(Br)c1)Nc1ccccc12 (stereo unspecified)	2	7	101*	4	-7	7	105*
O=C(Nc1cccc(Cl)c1)N1CCC(CO)(CCOc2ccccc2)CC1	-9	6	9	-2	-15	-4	x
Cc1nnc(SCC(=O)Nc2c(C)n(C)n(-c3ccccc3)c2=O)n1Cc1ccccc1	5	-2	1	-2	15	0	x
CCOc1cc(CNc2ccc(O)cc2)cc(Br)c1OCc1ccccc1F	-23	80*	110*	0	2	-18	63
Cc1cc(C)c(S(=O)(=O)c2ccccc2)c(OC(=O)c2cc(F)c(F)cc2Cl)n1	10	-8	107*	1	-4	3	139*
O=C(CSc1ccc(-c2ccccn2)nn1)N1CCCC1	0	-2	-15	-2	14	-1	x
COCCNc1ccc(N2C(=O)C3CCCCC3C2=O)cc1[N+](=O)[O-] (stereo unspecified)	2	1	7	-2	x	4	x
COc1ccc(/C=N/NC(=O)CN2CCSCC2)cc1C	-2	41	-16	0	3	-6	x
Cc1cccc(C)c1NC(=S)N1CC(C)OC(C)C1 (stereo unspecified)	x	x	-8	0	3	x	x
CCC(C(=O)OCC(=O)Nc1ccc(OC)cc1OC)c1ccccc1 (stereo unspecified)	0	3	8	-2	-8	-8	x
O=C(COC(=O)Cc1ccccc1F)Nc1cccc(S(=O)(=O)NC2=NCCCCC2)c1	-3	-3	12	0	10	-4	x
CCCOC(=O)c1ccc(Oc2c(-c3ccc(O)cc3O)n[nH]c2C)cc1	-33	-5	105*	-2	-5	-5	69
COc1ccc(CN2CCN(Cc3ccccc3)C(CCO)C2)cc1OC (stereo unspecified)	-2	2	8	7	10	1	x
COc1cc(C(=O)N2CCN(c3ccccc3)CC2)c([N+](=O)[O-])cc1OC	4	-1	31	-3	4	9	x
CCOC(=O)/C(=C\c1ccc(C)cc1)NC(=O)c1ccccc1	-9	2	0	-2	-24	-7	x
Cc1cccc(N2CCN(C(=O)c3c(C)nn(Cc4ccccc4Cl)c3C)CC2)c1C	-20	38	103*	-3	-2	-2	86*
C/C(=N\Nc1cc(-c2ccccc2)nc(-c2ccc(Br)cc2)n1)c1cccc(N)c1	x	11	x	2	-5	-1	x
Brc1ccc(C2Nc3cccc4cccc(c34)N2)s1	-17	2	104*	2	-3	7	3
C=CCn1c(CCc2cc(C(C)(C)C)c(O)c(C(C)(C)C)c2)n[nH]c1=S	-19	20	101*	1	1	1	86*
Cc1nc(COC(=O)c2cc(O)c3ccccc3c2O)cs1	0	3	104*	0	-7	-3	120*
SMILES	Arbovirus anti	L major viab	CHOP inhibitor	Wee1 stabilizer	Rad51 HR inh	PKD1 kinase inh	CHOP confirm
N#C/C(=C\c1ccc([N+](=O)[O-])o1)C(=O)Nc1ccc(F)cc1	-31	3	108*	1	-43	2	106*
CCCCN1C(=O)c2ccc(C(=O)NC3=NCCS3)cc2C1=O	0	2	-36	-2	5	-8	x
CC(C)CC(NC(=O)c1ccc(Cl)cc1)C(=O)OCC(=O)c1ccc2c(c1)NC(=O)CO2 (stereo unspecified)	-12	64*	107*	0	3	-8	74*
COCc1nnc(SCC(=O)NCc2ccccc2)n1-c1ccccc1	-1	-7	11	-2	3	-1	x
C/C(=N/NC(=O)c1ccc(Cl)s1)c1ccc(NC(=O)COc2ccc(Cl)cc2)cc1	-17	-3	62	1	-5	-1	x
O=C1C=CC(=O)C(C2=C3C(=O)N(CCc4ccccc4)CC(=O)N3CCC2)=C1	2	-6	105*	-2	-12	2	-230
CCn1c(SCC(=O)O)nc2ccccc21	-2	-4	-17	-3	-4	-2	x
CCOC(=O)c1c(C)sc2c1N(C(=O)CCl)c1cc(Cl)ccc1S2	-34	101*	x	-1	10	-10	-24
Cc1nn(Cc2c(Cl)cccc2Cl)c(C)c1NC(=O)c1cn(-c2ccccc2)nc1-c1ccccc1	-32	83*	109*	-3	x	-13	106*
CCc1ccc(Nc2cc(=O)n(C3CCCCC3)c(=O)[nH]2)cc1	2	5	105*	2	1	-3	49
O=C1C(=O)N(CCc2c[nH]c3ccccc23)C(c2cccnc2)/C1=C(/O)c1ccccc1 (stereo unspecified)	2	-11	-13	-3	15	-11	x
CCn1c(N)[n+](CC(=O)Nc2ccc(SC(F)F)cc2)c2ccccc21	x	x	28	-2	-5	x	x
Clc1ccc2ncc(-c3nnnn3-c3ccccc3)c(-c3ccccc3)c2c1	-13	32	107*	-3	5	-5	8
CC(C)c1ccc(C2C3CSCC=C3C(C#N)=C(N)C2(C#N)C#N)cc1 (stereo unspecified)	-6	98*	106*	1	1	0	122*
CCOCCCn1c(=N)c(C(=O)Nc2cc(C)on2)cc2c(=O)n3ccccc3nc21	x	19	x	0	x	-7	x
CC(=O)NCCc1c[nH]c2ccc(O)cc12	x	x	-3	x	1	x	x
Cc1cc(/C=N/n2cnnc2)c(C)n1-c1ccc(OCc2ccc(F)cc2)cc1	-18	77*	x	2	6	6	111*
COC(=O)C1=C(N)Oc2cc(C)n(Cc3cccnc3)c(=O)c2C1c1ccc(OC)c(OC)c1 (stereo unspecified)	2	5	-8	1	x	-13	x
CC(C)C[C@H](N)c1nnc(S(=O)(=O)Cc2ccc(F)cc2)o1	-4	-6	103*	1	0	-9	47
CCCCNC(=O)CCn1c(=O)c2ccccc2n(CC(=O)NCCc2ccc(OC)c(OC)c2)c1=O	8	-1	14	9	5	-5	x
O=S(=O)(/N=S1/CC=CCN1S(=O)(=O)c1ccccc1)c1ccccc1 (stereo unspecified)	-2	-4	104*	-1	6	-4	6

Bioassay records deposited in PubChem BioAssay by several laboratories.
